TRPC4 inh: blocks the mouse TRPC4 cation channel. HEK293 TRPC4beta/mu-opioid, DAMGO-evoked Fluo4 calcium flux; stronger effect = lower value. B-score at 10 µM. hit rate 0.39% among 300,000. AID 2247;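 active = B-score over 3 SD under the library average, no early fluorescence shift, positive overall ratio signal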
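Assay system: TRPC4beta/mu-opioid receptor HEK293 cell line; compound dosing: single concentration per test compound; detection: Fluo4 Ca2+ flux fluorescence; evaluation: per-well B score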
Kir21 block: inhibitors of mouse Kir2.1 inward-rectifier potassium channel; B-score at 10 µM; hit rate 0.85% among 310,000; AID 1672; P35561; HEK293-Kir2.1, FluxOR thallium flux fluorescence; stronger effect = lower value;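 active = fluorescence ratio B-score at or below minus 3 SD of library scores, with starting-brightness B-score within 2 SD, cut at about -4.2 in these data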;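 note: channel flux triggered by added potassium and thallium sulfate stimulus; B-score of peak minus minimum fluorescence over baseline after thallium stimulus; more negative B-score means stronger Kir2.1 block with less thallium influx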
TRPC4 agonist: opens the mouse TRPC4 cation channel; B-score at 10 µM; hit rate 0.49% among 310,000; HEK293 TRPC4beta/mu-opioid, Fluo4 calcium fluorescence; stronger effect = higher value; AID 2237; Q9QUQ5;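 active = B-score above 5 SD of library B-scores, and initial fluorescence ratio not above library mean plus 5 SD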;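 note: positive B-score marks a calcium rise read as TRPC4 activation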
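Incubation: 45 min room-temperature Fluo4 loading, 110 s read / System: HEK293 cells stably co-expressing mouse TRPC4beta and mu-opioid receptor / Signal: Fluo4 fluorescence, kinetic / Control set: buffer (low) and maximal DAMGO (high) / Measure: integrated baseline-normalised fluorescence ratio, converted to per-well B score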
TRPC6 inh: inhibitors of mouse TRPC6 channel; HEK293-TRPC6, membrane potential dye, ACh-evoked depolarization; stronger effect = lower value; B-score at 10 µM; hit rate 1.1% among 310,000; AID 2553;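 active = B-score under library mean minus 3 SD, initial fluorescence not abnormally high, positive integrated signal ratio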;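 note: B-score derived from integrated fluorescence ratio over the kinetic read; more negative B-score means stronger inhibition of depolarization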
Target sequence (Q61143 whole entry, looked up): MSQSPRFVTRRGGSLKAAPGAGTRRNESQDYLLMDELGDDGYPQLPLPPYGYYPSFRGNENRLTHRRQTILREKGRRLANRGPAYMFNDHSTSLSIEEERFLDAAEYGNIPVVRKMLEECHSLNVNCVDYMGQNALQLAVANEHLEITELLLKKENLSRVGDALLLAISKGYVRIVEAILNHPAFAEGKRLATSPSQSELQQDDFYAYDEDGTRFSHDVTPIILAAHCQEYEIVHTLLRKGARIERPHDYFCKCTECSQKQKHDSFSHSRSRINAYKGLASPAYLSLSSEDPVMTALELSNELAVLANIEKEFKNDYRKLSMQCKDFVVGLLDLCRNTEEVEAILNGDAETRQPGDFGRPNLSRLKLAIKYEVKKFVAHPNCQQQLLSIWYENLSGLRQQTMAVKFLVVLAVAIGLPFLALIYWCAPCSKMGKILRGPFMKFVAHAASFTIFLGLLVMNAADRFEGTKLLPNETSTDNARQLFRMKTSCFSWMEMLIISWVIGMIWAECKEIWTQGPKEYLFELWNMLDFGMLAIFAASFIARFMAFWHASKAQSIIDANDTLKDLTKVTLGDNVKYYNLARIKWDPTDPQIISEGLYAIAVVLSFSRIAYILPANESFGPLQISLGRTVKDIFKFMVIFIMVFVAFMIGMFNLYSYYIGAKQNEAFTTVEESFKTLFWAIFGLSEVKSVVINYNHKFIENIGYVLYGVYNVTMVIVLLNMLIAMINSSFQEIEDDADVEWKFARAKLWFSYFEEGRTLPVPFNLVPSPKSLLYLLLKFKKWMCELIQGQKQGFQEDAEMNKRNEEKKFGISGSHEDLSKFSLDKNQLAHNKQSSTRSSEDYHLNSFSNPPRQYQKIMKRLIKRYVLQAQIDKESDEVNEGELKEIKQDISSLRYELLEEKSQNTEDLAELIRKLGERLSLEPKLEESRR
TRPC6 act: activates the mouse TRPC6 cation channel; B-score at 10 µM; HEK293-TRPC6 membrane potential dye fluorescence; stronger effect = higher value; hit rate 0.13% among 310,000; Q61143;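 active = B-score of the integrated fluorescence ratio above library mean plus 3 SD, and starting fluorescence ratio within library mean plus 5 SD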;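 note: higher score means more depolarization so channel activation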
TRPC4 potent: allosteric potentiators of mouse TRPC4 channel | Q9QUQ5 | HEK293 TRPC4beta/mu-opioid, DAMGO EC20, Fluo-4 Ca2+ flux; stronger effect = higher value | B-score at 10 µM | hit rate 0.42% among 310,000 | AID 2227;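 active = B-score of calcium response area above 5 SD of library B-scores, with initial fluorescence ratio within 5 SD of library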;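 note: B-score of integrated fluorescence ratio over time as area under calcium response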
TRPC4 sel inh 2: mouse TRPC4 off-target activity of TRPC6 inhibitors, second screen; hit rate 42% among 920; shares compounds with TRPC6 inh; inhibition, % at 10 µM; AID 2776; HEK293 TRPC4/MOR, membrane potential dye fluorescence; channel activated by saturating DAMGO dose;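 active = compounds whose fluorescence signal differed from control wells by over 3 SD, either direction, in both duplicate plates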
TRPC4 spec: selectivity of TRPC6 inhibitors: effect on mouse TRPC4 | activity change, negative = inhibition, % at 10 µM | shares compounds with TRPC6 inh | HEK293 TRPC4/mu-opioid, membrane potential fluorescence | AID 2777 | hit rate 61% among 920;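 active = rise or fall in signal beyond 3 SD of buffer-only wells in both replicate plates, either sign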;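 note: integrated kinetic ratio of fluorescence range over baseline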
HEK293 MPD ctr 2-1: second check of TRPC6 inhibitor effects in parental HEK293 cells | shares compounds with TRPC6 inh | parental HEK293 membrane potential dye fluorescence; maximal acetylcholine challenge after compound addition | signal change vs control, % at 10 µM | hit rate 31% among 920;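 active = membrane potential signal moving either way by over 3 SD of the maximum-effect control, in both duplicate plates, meaning non-specific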
HEK293 MPD ctr-1: counter-screen for TRPC6 inhibitors: effect in parental HEK293 cells | membrane potential signal change, % at 10 µM | AID 2780 | shares compounds with TRPC6 inh | parental HEK293 membrane potential dye fluorescence | hit rate 60% among 920;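 active = membrane potential signal shifting up or down by more than 3 SD of buffer-only wells, on both duplicate plates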
HEK293 MPD ctr-2: counter-screen for TRPC6 modulators: effect in parental HEK293 cells; shares compounds with TRPC6 inh; membrane potential dye fluorescence; membrane potential signal change, % at 10 µM; hit rate 51% among 2,400; AID 488924;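 active = membrane potential signal moves up or down beyond 5 SD from buffer-only wells, on both duplicate plates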
HEK293 MPD ctr 2-2: parental HEK293 nonspecific activity of TRPC6 modulators, second screen | membrane potential dye fluorescence; after compound, maximal acetylcholine stimulation | hit rate 14% among 2,400 | inhibition, % at 10 µM | shares compounds with TRPC6 inh | AID 488926;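 active = membrane potential signal drops by more than 5 SD from the mean control signal, in both duplicate plates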;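 note: plate controls were acetylcholine ECmax control wells for no effect and buffer only wells for full effect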
TRPC4/MOR mod: selectivity of TRPC6 modulators against mouse TRPC4. shares compounds with TRPC6 inh. HEK293 TRPC4/mu-opioid, membrane potential fluorescence. percent change from control (negative = decrease, positive = increase), % at 10 µM. hit rate 69% among 2,400. AID 488927;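 active = membrane potential signal moved up or down beyond 5 SD of buffer control wells, in both duplicate plates, actives on both sides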;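 note: plate controls were assay buffer wells for no effect and DAMGO maximal-effect wells for full effect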
TRPC4/MOR inh 2: second selectivity test of TRPC6 modulators against mouse TRPC4; inhibition, % at 10 µM; hit rate 55% among 2,400; HEK293 TRPC4/mu-opioid, membrane potential dye fluorescence; stimulated with maximal-effect DAMGO; AID 488928; shares compounds with TRPC6 inh;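 active = drop in membrane potential signal beyond 5 SD of the control wells in both duplicate plates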;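 note: TRPC4 counter screen for TRPC6 hits run under conditions tuned for TRPC6 not TRPC4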
TRPC6 block conf: confirmation of mouse TRPC6 inhibitors. inhibition, % at 10 µM. AID 488960. HEK293-TRPC6, membrane potential dye, ACh-evoked depolarization. shares compounds with TRPC6 inh. hit rate 43% among 3,300;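 active = fluorescence ratio falls more than 5 SD below the full-stimulation control mean, in both duplicate runs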;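 note: integrated fluorescence ratio of peak minus minimum over baseline after agonist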
TRPC6 act confirm: confirmation of mouse TRPC6 activators; shares compounds with TRPC6 inh; HEK293-TRPC6 membrane potential dye fluorescence, FDSS; activation, % at 10 µM; hit rate 11% among 2,800; AID 488961;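 active = ratio signal rise beyond 5 SD above unstimulated control wells' mean, seen in both duplicate runs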;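 note: plate controls were buffer EC0 wells for no effect and acetylcholine ECmax response for full effect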
Starred values were filed as active, the others as inactive; i = inactive; . = no result shown. Rows were chosen to be rich in hits. Some 3% of all compounds tested hit in one or more screens of this group.

SMILES | TRPC4 inh | Kir21 block | TRPC4 agonist | TRPC6 inh | TRPC6 act | TRPC4 potent | HEK293 MPD ctr-2 | HEK293 MPD ctr 2-2 | TRPC4/MOR mod | TRPC4/MOR inh 2 | TRPC6 block conf | others
CC(Nc1nc(N2CCN(S(C)(=O)=O)CC2)nc2ccccc12)c1ccccc1 (stereo not drawn) | i | -0.4 | i | -6* | i | i | -158%* | i | -26%* | 52%* | i | TRPC6 act confirm=i
Cc1oc(-c2ccc(Cl)cc2)nc1CN1CCCC(C(=O)NCc2ccccn2)C1 (stereo not drawn) | i | -1.4 | i | -5.8* | 16* | i | 160%* | i | 18%* | 72%* | 64%* | TRPC6 act confirm=144%*
CC(C)(C)C1CC=C2C(C#N)=C(N)C(C#N)(C#N)C(c3cccs3)C2C1 (stereo not drawn) | i | -3.4 | i | i | i | i | . | . | . | . | .
COc1ccc2nc(C)cc(Nc3ccc(C)cc3)c2c1 | -7* | -3.4 | i | -6.6* | i | i | . | . | . | . | 68%* | TRPC4 sel inh 2=42%*;TRPC4 spec=-26%*;HEK293 MPD ctr 2-1=i;HEK293 MPD ctr-1=-272%*;TRPC6 act confirm=i
c1ccc(-c2nc(N3CCCCCC3)c3ccccc3n2)nc1 | i | -0.07 | i | -9.7* | i | i | -202%* | 70%* | -30%* | 73%* | 62%* | TRPC6 act confirm=i
CCCc1c(C(=O)N/N=C/c2sccc2C)nnn1-c1nonc1N | i | 0.79 | i | i | i | i | . | . | . | . | .
Clc1c(-c2nnc3n2CCCCC3)sc2ccccc12 | i | 0.95 | i | i | i | i | . | . | . | . | .
O=C(Nc1ccccc1C(=O)Nc1nnc(C(F)(F)F)s1)c1ccccc1Cl | i | -1.3 | i | -6.5* | i | i | 121%* | i | 26%* | 54%* | 55%*
COc1ccc2c(c1)sc(=NC(=O)CS(=O)(=O)c1ccc(F)cc1)n2C | i | -0.46 | i | i | i | i | . | . | . | . | .
Cc1ccc([N+](=O)[O-])cc1NCC(=O)NN | i | 2.4 | i | i | i | i | . | . | . | . | .
Nc1c2c(nc3ccccc13)N(C1CCCCC1)CC2 | -6* | -0.29 | i | -12* | i | i | . | . | . | . | 109%* | TRPC4 sel inh 2=27%*;TRPC4 spec=-28%*;HEK293 MPD ctr 2-1=-2.5%*;HEK293 MPD ctr-1=-388%*;TRPC6 act confirm=i
Cc1cc(C)nc(/N=C(\N)N(Cc2ccccc2)Cc2ccccc2)n1 | -7* | -1.6 | i | -7.5* | i | i | . | . | . | . | i | TRPC4 sel inh 2=40%*;TRPC4 spec=37%*;HEK293 MPD ctr 2-1=i;HEK293 MPD ctr-1=3.8%*;TRPC6 act confirm=i
S=c1[nH]nc(-c2ccc(Cl)cc2Cl)n1-c1ccccc1 | i | 1.2 | i | i | i | i | . | . | . | . | .
CCN(CC)CCn1c(=N)n(CC(O)c2ccc(OC)c(OC)c2)c2ccccc21 (stereo not drawn) | i | 0.52 | i | i | i | i | . | . | . | . | .
CN1CCN(C(=O)c2ccc3c(c2)N(Cc2ccccc2)CCS3)CC1 | i | 0.35 | i | i | i | i | . | . | . | . | .
CCOC(=O)c1ccc2c(c1)n(CC)c(C)[n+]2CC | i | 2.5 | i | i | i | i | . | . | . | . | .
COc1ccc(N2CCN(S(=O)(=O)CCNC(=O)COc3ccccc3C)CC2)cc1 | i | -0.5 | i | -8.5* | i | i | . | . | . | . | i | TRPC4 sel inh 2=i;TRPC4 spec=-8.9%*;HEK293 MPD ctr 2-1=240%*;HEK293 MPD ctr-1=i;TRPC6 act confirm=i
Cc1ccc([N+](=O)[O-])cc1N=Nc1c(C)[nH]n(C(N)=S)c1=O | i | -0.31 | i | i | i | i | . | . | . | . | .
O=C(NCCCN1CCOCC1)c1cc2c([nH]c3ccccc32)c(-c2cccc(Br)c2)n1 | i | -0.14 | i | -8.8* | i | i | . | . | . | . | 54%* | TRPC4 sel inh 2=i;TRPC4 spec=i;HEK293 MPD ctr 2-1=i;HEK293 MPD ctr-1=i;TRPC6 act confirm=i
Cn1c(=O)c(C#N)c(-c2ccc(F)cc2)c2cc(C(=O)c3cc(Cl)cc(Cl)c3O)cnc21 | i | -4 | i | -9.4* | i | i | . | . | . | . | 76%* | TRPC4 sel inh 2=44%*;TRPC4 spec=-13%*;HEK293 MPD ctr 2-1=i;HEK293 MPD ctr-1=-158%*;TRPC6 act confirm=i
CCOC(=O)c1c(CN2CCCCC2)n(C)c2cc(Br)c(O)c(CN(C)C)c12 | i | -0.02 | i | -7.1* | i | i | -252%* | i | -52%* | 58%* | 45%* | TRPC6 act confirm=i
COc1ccc(C2C3=C(CC(C)(C)CC3=O)Oc3ncn(Cc4ccccc4)c(=N)c32)cc1 (stereo not drawn) | i | -1.7 | i | -5.4* | i | i | 146%* | i | 22%* | 69%* | 54%*
CCCC(c1nnnn1CC1CCCO1)N1CCN(c2nc3ccccc3s2)CC1 (stereo not drawn) | i | 0.02 | i | i | i | i | . | . | . | . | .
Cc1cccc(C(=O)NCC(=O)OC(C)C(=O)Nc2ccc(Cl)cn2)c1 (stereo not drawn) | i | -0.06 | i | i | i | i | . | . | . | . | .
CCn1ccnc1CN(C)C(=O)c1cc(COc2ccccc2SC)on1 | i | 0.5 | i | -7.5* | i | i | . | . | . | . | i | TRPC4 sel inh 2=i;TRPC4 spec=4.0%*;HEK293 MPD ctr 2-1=i;HEK293 MPD ctr-1=7.0%*
O=C(c1cccc(Cl)c1)N(Cc1cccs1)C1CCS(=O)(=O)C1 (stereo not drawn) | i | -0.01 | i | i | i | i | . | . | . | . | .

Screening results as filed in PubChem.
